Common to all, as to type: functional
The subject of one assay is HOP-62. The assay can be described thus: Antiproliferative activity was determined for 50% growth inhibition against human lung HOP-62 cell line. In outline: (§1)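 Human cancer cell lines from the roughly 55-line panel. GI50 is the concentration giving 50% growth inhibition. The test range was 10^-4 to 10^-8 M. Values outside the range were set to the minimum (10^-8 M) or the maximum (10^-4 M).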

A further assay has as its system DU-145. The experiment in a line: Antiproliferative activity was determined for 50% growth inhibition against human Prostate DU-145 cell line. In outline:
as §1

The next assay concerns MDA-MB-435. The assay can be described thus: Antiproliferative activity was determined for 50% growth inhibition against human breast MDA-MB-435 cell line. An outline of the steps:
as §1

For the next assay, the system named is HCT-116. The assay can be described thus: Antiproliferative activity was determined for 50% growth inhibition against human colon HCT116 cell line. In outline:
as §1

Another assay concerns SF-539. The assay can be described thus: Antiproliferative activity was determined for 50% growth inhibition against human CNS SF-539 cell line. In outline:
as §1

Another assay concerns UACC-62. The experiment in a line: Antiproliferative activity was determined for 50% growth inhibition against human melanoma UACC-62 cell line. An outline of the steps: as §1
Another assay has as its system OVCAR-3. The assay can be described thus: Antiproliferative activity was determined for 50% growth inhibition against human ovarian OVCAR-3 cell line. An outline of the steps: as §1
The test system of a further assay is SN12C. The experiment in a line: Antiproliferative activity was determined for 50% growth inhibition against human renal SN12C cell line. An outline of the steps: as §1
For assay [1], the system named is Panel (Carcinoma cell lines). The assay can be described thus: Mean graph midpoint for growth inhibition of all human cancer cell lines. Details: unit: µM. An outline of the steps: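 Mean graph midpoint across all cell lines successfully tested in the roughly 55-line human cancer panel. Each line's GI50 is the 50% growth-inhibition concentration, tested over 10^-4 to 10^-8 M. Out-of-range values were set to 10^-8 M or 10^-4 M before averaging.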

In general, GI50 refers to the concentration that inhibits growth by half.

Take `O=C1c2ccccc2-c2c1c1ccccc1c(=O)n2CCCBr`: the GI50 with HOP-62 (Homo sapiens, HOP-62) was 4.59 µM; with DU-145 (Homo sapiens, DU-145), 13 µM; in the assay with MDA-MB-435 (Homo sapiens, MDA-MB-435), 21.5 µM; with HCT-116 (Homo sapiens, HCT-116), 4.47 µM; in the assay with SF-539 (Homo sapiens, SF-539), 4.61 µM; in the assay with UACC-62 (Homo sapiens, UACC-62), 10.1 µM. Further, the GI50 is 23.5 µM in the assay with OVCAR-3 (Homo sapiens, OVCAR-3) and 7 µM with SN12C (Homo sapiens, SN12C). The compound also had an MGM in assay [1] of 13.3.
As to `O=C1c2cc3c(cc2-c2c1c1ccccc1c(=O)n2CCCNCCCO)OCO3`, the GI50 in the assay on HOP-62 (Homo sapiens, HOP-62) was 7.17 µM; in the assay with DU-145 (Homo sapiens, DU-145), 16.7 µM; in the assay on MDA-MB-435 (Homo sapiens, MDA-MB-435), 19.9 µM; in the assay on HCT-116 (Homo sapiens, HCT-116), 12.5 µM; in the assay with SF-539 (Homo sapiens, SF-539), 16.2 µM; in the assay on UACC-62 (Homo sapiens, UACC-62), > 100 µM. For the same compound, the GI50 amounted to 15 µM in the assay on OVCAR-3 (Homo sapiens, OVCAR-3) and 14.2 µM in the assay with SN12C (Homo sapiens, SN12C). For the same compound, the MGM in assay [1] came out at 15.5.
`COc1cc2c3c(n(C)c(=O)c2cc1OC)-c1cc2c(cc1C3)OCO2`: the GI50 with HOP-62 (Homo sapiens, HOP-62) is 11.8 µM; with DU-145 (Homo sapiens, DU-145) it was 42.5 µM; with MDA-MB-435 (Homo sapiens, MDA-MB-435), > 100 µM; in the assay on HCT-116 (Homo sapiens, HCT-116) it was 42.9 µM; with SF-539 (Homo sapiens, SF-539), 61.2 µM; with UACC-62 (Homo sapiens, UACC-62), 50 µM. Besides, the GI50 in the assay with OVCAR-3 (Homo sapiens, OVCAR-3) is > 100 µM; in the assay with SN12C (Homo sapiens, SN12C), 43.6 µM. For the same compound, the MGM in [1] is listed as 43.7.
As for `COc1cc2c3c(n(CCCNCCO)c(=O)c2cc1OC)-c1ccc2ccccc2c1C3=O`, the 50% growth inhibitory concentration (GI50) with HOP-62 (Homo sapiens, HOP-62) came to 0.17 µM; in the assay with DU-145 (Homo sapiens, DU-145), 0.28 µM; in the assay with MDA-MB-435 (Homo sapiens, MDA-MB-435), 0.42 µM; in the assay with HCT-116 (Homo sapiens, HCT-116), 0.18 µM; in the assay on SF-539 (Homo sapiens, SF-539), 0.22 µM; in the assay on UACC-62 (Homo sapiens, UACC-62) it was 0.16 µM. For the same compound, the GI50 in the assay on OVCAR-3 (Homo sapiens, OVCAR-3) worked out at 0.27 µM; with SN12C (Homo sapiens, SN12C) it was 0.15 µM. In addition, the MGM in assay [1] worked out at 0.19.
With `COc1cc2c(cc1OC)-c1c(c3ccccc3c(=O)n1CCCCl)C2=O`, the GI50 is > 100 µM in the assay on HOP-62 (Homo sapiens, HOP-62); > 100 µM in the assay with DU-145 (Homo sapiens, DU-145); > 100 µM in the assay on MDA-MB-435 (Homo sapiens, MDA-MB-435); > 100 µM in the assay with HCT-116 (Homo sapiens, HCT-116); > 100 µM in the assay on SF-539 (Homo sapiens, SF-539); > 100 µM in the assay on UACC-62 (Homo sapiens, UACC-62). Also, the concentration for 50% growth inhibition (GI50) is > 100 µM with OVCAR-3 (Homo sapiens, OVCAR-3) and > 100 µM with SN12C (Homo sapiens, SN12C). Moreover, in assay [1], the MGM turned out to be 76.1.
As to `COc1cc2c(cc1OC)-c1c(c3cc(OC)c(OC)cc3c(=O)n1CCCNCCCCO)C2=O`, the concentration for 50% growth inhibition (GI50) in the assay with HOP-62 was 0.14 µM; in the assay on DU-145, 0.1 µM; in the assay on MDA-MB-435, 2.36 µM; in the assay with HCT-116, 0.71 µM; with SF-539, 0.06 µM; with UACC-62, 1.67 µM. For the same compound, the GI50 in the assay with OVCAR-3 was found to be 3.52 µM; in the assay on SN12C, 0.11 µM. This compound also displayed an MGM in [1] of 0.85.
Regarding `COc1cc2c3c(n(CCCBr)c(=O)c2cc1OC)-c1cc2c(cc1C3=O)OCO2`, the GI50 is 6.22 µM with HOP-62 (Homo sapiens, HOP-62); 3.2 µM in the assay with DU-145 (Homo sapiens, DU-145); 16.6 µM in the assay on MDA-MB-435 (Homo sapiens, MDA-MB-435); 12 µM in the assay with HCT-116 (Homo sapiens, HCT-116); 4.33 µM in the assay with SF-539 (Homo sapiens, SF-539); 5.02 µM in the assay with UACC-62 (Homo sapiens, UACC-62). Moreover, the GI50 was 62.1 µM in the assay on OVCAR-3 (Homo sapiens, OVCAR-3) and 5.83 µM in the assay on SN12C (Homo sapiens, SN12C). The MGM in assay [1] is recorded as 13.7.
As for `COc1cc2c(cc1OC)-c1c(c3cc(OC)c(OC)cc3c(=O)n1CCCNCCCCO)C2=O.Cl`, the GI50 amounted to 0.26 µM in the assay with HOP-62 (Homo sapiens, HOP-62); 0.21 µM in the assay with DU-145; 2.09 µM in the assay on MDA-MB-435 (Homo sapiens, MDA-MB-435); 0.81 µM with HCT-116 (Homo sapiens, HCT-116); 0.59 µM in the assay on SF-539; 1.76 µM in the assay with UACC-62 (Homo sapiens, UACC-62). The GI50 in the assay with OVCAR-3 (Homo sapiens, OVCAR-3) came out at 5.49 µM; with SN12C it was 0.28 µM. This compound returned an MGM in assay [1] of 1.47.
`COc1cc2c3c(n(CCCN=[N+]=[N-])c(=O)c2cc1OC)-c1cc2c(cc1C3=O)OCO2`: the GI50 in the assay with HOP-62 (Homo sapiens, HOP-62) was 3.58 µM; in the assay on DU-145 (Homo sapiens, DU-145), 3.19 µM; in the assay with MDA-MB-435 (Homo sapiens, MDA-MB-435), > 100 µM; in the assay on HCT-116 (Homo sapiens, HCT-116) it was 7.4 µM; in the assay on SF-539 (Homo sapiens, SF-539), 3 µM; with OVCAR-3 (Homo sapiens, OVCAR-3), 76.2 µM. The compound also yielded a GI50 in the assay with SN12C (Homo sapiens, SN12C) of 4.53 µM. The compound further registered an MGM in assay [1] of 11.8.
Turning to `COc1cc2c3c(n(C)c(=O)c2cc1OC)-c1cc2c(cc1C3=O)OCO2`, the GI50 in the assay on HOP-62 (Homo sapiens, HOP-62) was 1.3 µM; in the assay with DU-145 (Homo sapiens, DU-145) it was 37 µM; in the assay on MDA-MB-435 (Homo sapiens, MDA-MB-435), 96 µM; in the assay on HCT-116 (Homo sapiens, HCT-116), 35 µM; in the assay on SF-539 (Homo sapiens, SF-539), 41 µM; in the assay on UACC-62 (Homo sapiens, UACC-62) it was 4.2 µM. The compound also had a GI50 with SN12C (Homo sapiens, SN12C) of 68 µM. For the same compound, the MGM in assay [1] is 20.
Turning to `CC[C@@]1(O)C(=O)OCc2c1cc1n(c2=O)Cc2cc3ccccc3nc2-1` [CAMPTOTHECIN], the GI50 is 0.01 µM with HOP-62 (Homo sapiens, HOP-62); 0.01 µM in the assay with DU-145 (Homo sapiens, DU-145); 0.04 µM with MDA-MB-435 (Homo sapiens, MDA-MB-435); 0.03 µM with HCT-116 (Homo sapiens, HCT-116); 0.01 µM with SF-539 (Homo sapiens, SF-539); 0.01 µM in the assay with UACC-62 (Homo sapiens, UACC-62). In the assay with SN12C (Homo sapiens, SN12C), this compound returned a GI50 of 0.02 µM.

Source of the values: ChEMBL document CHEMBL1133678, “Synthesis of new indeno[1,2-c]isoquinolines: cytotoxic non-camptothecin topoisomerase I inhibitors” (2000).
